The test system of data set [1] is Mycobacterium tuberculosis. The data set can be described thus: Antitubercular activity against Mycobacterium tuberculosis H37Rv incubated for 5 days by microplate alamar blue assay. Type of data set: functional. As to conditions: 120 h. The procedure, abridged: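 M. tuberculosis H37Rv grown with compound in microplate Alamar Blue assay; plates sealed and incubated at 37 °C for five days. A 1:1 mix of Alamar Blue reagent and 10% Tween 80 was then added, followed by another 24 h. Blue was scored as no growth and pink as growth. MIC was the lowest concentration preventing blue-to-pink change.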
(Resazurin is reduced to fluorescent resorufin, in cell work by metabolically active cells.)

A further data set deals with HEK293. The data set can be described thus: Cytotoxicity against HEK293 cells assessed as cell viability incubated for 48 hrs by MTT assay. It counts as cell-based. As to conditions: Homo sapiens, HEK293, 48 h. The procedure, abridged:
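HEK293 cells seeded in 96-well plates and held overnight at 37 °C, 5% CO2, 95% humidity. Cells were treated with 500, 250, 125, 62.5, 31.25 and 15.625 (units not given) for 48 h, washed twice with phosphate buffer, then given MTT (5 mg/mL stock) for 4 h at 37 °C. Formazan was dissolved in DMSO and absorbance read at 570 nm.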
(Tetrazolium dyes change colour on reduction, which living cells bring about.)

Data set [2] can be described thus: Chemical stability of compound in DMF at 5 x 10^-5 M incubated for 24 hrs by spectrometric analysis. It counts as physicochemical. As to conditions: 50 µM. The procedure, abridged: (§1)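 Compound stock prepared in DMF, then diluted with DMF or with buffers of pH 6–8 to 5 × 10⁻⁵ M. Samples were kept at room temperature. UV absorption and fluorescence emission spectra were recorded and their patterns compared over 24 h and 72 h.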

A short description of data set [3]: Chemical stability of compound in pH 6 to 8 buffer at 5 x 10^-5 M incubated for 24 hrs by spectrometric analysis. It counts as physicochemical. Particulars: pH 6, 24 h, 50 µM. In short, it runs like this: as §1
The nature of data set [4]: Chemical stability of compound in DMF at 5 x 10^-5 M incubated for 72 hrs by spectrometric analysis. It counts as physicochemical. Particulars: 50 µM. The procedure, abridged: as §1
Data set [5] in a line: Chemical stability of compound in pH 6 to 8 buffer at 5 x 10^-5 M incubated for 72 hrs by spectrometric analysis. As to conditions: pH 6, 72 h, 50 µM. It counts as physicochemical. In short, it runs like this:
as §1

≈ marks a conversion by molar mass, not a printed value.

Drawing on ChEMBL document CHEMBL4396954, “A click chemistry approach for the synthesis of cyclic ureido tethered coumarinyl and 1-aza coumarinyl 1,2,3-triazoles as inhibitors of Mycobacterium tuberculosis H37Rv and their in silico studies” (Bioorg Med Chem, 2019), this text covers MIC, IC50 and Stability for 26 molecules.

For the molecule `Cc1ccc2oc(=O)cc(Cn3cc(Cn4c(C)cc(=O)n(Cc5cn(Cc6cc(=O)oc7ccc(C)cc67)nn5)c4=O)nn3)c2c1`, the MIC in data set [1] is 79.1 µM (≈ 50 µg/mL). Moreover, the IC50 in the data set with HEK293 stood at 1.28 mM.

As to `CC(C)c1ccc2oc(=O)cc(Cn3cc(Cn4c(=O)n(Cc5cn(Cc6cc(=O)oc7ccc(C(C)C)cc67)nn5)c5ccccc54)nn3)c2c1`, in data set [1], the lowest concentration to inhibit growth (MIC) was 2.49 µM (≈ 1.73 µg/mL). The IC50 with HEK293 is 3.2 mM. In addition, the Stability result in data set [2] is “Stable”; in data set [3], “Stable”; in data set [4], “Unstable”; in data set [5] it was “Unstable”.

Molecule `O=c1cc(Cn2cc(Cn3c(=O)n(Cc4cn(Cc5cc(=O)[nH]c6cc(Cl)ccc56)nn4)c4ccccc43)nn2)c2ccc(Cl)cc2[nH]1` registered an MIC in data set [1] of 2.35 µM (≈ 1.6 µg/mL). Moreover, in the data set with HEK293, the IC50 was found to be 4.57 mM. For the same molecule, the Stability entry in data set [2] was “Stable”; in data set [3], “Stable”; in data set [4], “Unstable”; in data set [5] it was “Unstable”.

`NC(=O)c1cnccn1` [PYRAZINAMIDE] had an MIC in data set [1] of 25.4 µM (≈ 3.12 µg/mL).

As for `Cc1cc(C)c2c(Cn3cc(Cn4cnc5c4c(=O)n(C)c(=O)n5C)nn3)cc(=O)oc2c1`, the MIC in data set [1] stood at 111 µM (≈ 49.7 µg/mL).

On to `Cc1cccc2c(Cn3cc(Cn4c(=O)n(Cc5cn(Cc6cc(=O)[nH]c7c(C)cccc67)nn5)c5ccccc54)nn3)cc(=O)[nH]c12`, for which the lowest concentration to inhibit growth in data set [1] (MIC) was 2.5 µM (≈ 1.6 µg/mL). Further, the IC50 in the data set on HEK293 was 4.34 mM. Moreover, the Stability entry in data set [2] is listed as “Stable”; in data set [3], “Stable”; in data set [4], “Unstable”; in data set [5], “Unstable”.

On to `Cc1ccc2c(Cn3cc(Cn4c(C)cc(=O)n(Cc5cn(Cc6cc(=O)oc7cc(C)ccc67)nn5)c4=O)nn3)cc(=O)oc2c1`, for which the lowest concentration to inhibit growth in data set [1] (MIC) was 79.1 µM (≈ 50 µg/mL).

`O=c1cc(Cn2cc(Cn3c(=O)n(Cc4cn(Cc5cc(=O)[nH]c6ccc(Cl)cc56)nn4)c4ccccc43)nn2)c2cc(Cl)ccc2[nH]1`: in data set [1], it took 2.35 µM (≈ 1.6 µg/mL) to inhibit growth (MIC). In the data set with HEK293, the half-inhibitory concentration (IC50) is 12.3 mM. The Stability result in data set [2] is reported as “Stable”; in data set [3] it was “Stable”; in data set [4] it was “Unstable”; in data set [5] it was “Unstable”.

`COc1ccc2oc(=O)cc(Cn3cc(Cn4c(C)cc(=O)n(Cc5cn(Cc6cc(=O)oc7ccc(OC)cc67)nn5)c4=O)nn3)c2c1` returned an MIC in data set [1] of 75.2 µM (≈ 50 µg/mL). Moreover, the IC50 in the data set with HEK293 came out at 1.52 mM.

In the case of `O=c1cc(Cn2cc(Cn3c(=O)n(Cc4cn(Cc5cc(=O)oc6ccc7ccccc7c56)nn4)c4ccccc43)nn2)c2c(ccc3ccccc32)o1`, 8.76 µM (≈ 6.24 µg/mL) was the least that counted as inhibitory in data set [1] (MIC). In addition, the IC50 in the data set on HEK293 worked out at 1.13 mM. For the same molecule, the Stability result is recorded as “Stable” in data set [2], “Stable” in data set [3], “Unstable” in data set [4] and “Unstable” in data set [5].

For `O=c1cc(Cn2cc(Cn3c(=O)n(Cc4cn(Cc5cc(=O)oc6ccc(Cl)cc56)nn4)c4ccccc43)nn2)c2cc(Cl)ccc2o1`, in data set [1], the MIC was 18.3 µM (≈ 12.5 µg/mL). The Stability result in data set [2] is on record as “Stable”; in data set [3] it was “Stable”; in data set [4], “Unstable”; in data set [5], “Unstable”.

In the case of `COc1ccc2oc(=O)cc(Cn3cc(Cn4cnc5c4c(=O)n(C)c(=O)n5C)nn3)c2c1`, the MIC in data set [1] came to 55.6 µM (≈ 25 µg/mL). The IC50 in the data set on HEK293 was 1.38 mM.

In data set [1], `Cc1ccc2c(Cn3cc(Cn4c(=O)n(Cc5cn(Cc6cc(=O)oc7cc(C)ccc67)nn5)c5ccccc54)nn3)cc(=O)oc2c1` had an MIC of 2.49 µM (≈ 1.6 µg/mL). Also, the half-maximal inhibitory concentration (IC50) in the data set on HEK293 was found to be 3.52 mM. Also, the Stability result in data set [2] is “Stable”; in data set [3], “Stable”; in data set [4], “Unstable”; in data set [5] it was “Unstable”.

In data set [1], `Cc1cc(C)c2c(Cn3cc(Cn4c(C)cc(=O)n(Cc5cn(Cc6cc(=O)oc7cc(C)cc(C)c67)nn5)c4=O)nn3)cc(=O)oc2c1` displayed a minimum inhibitory concentration (MIC) of 75.7 µM (≈ 50 µg/mL).

In data set [1], `COc1ccc2oc(=O)cc(Cn3cc(Cn4c(=O)n(Cc5cn(Cc6cc(=O)oc7ccc(OC)cc67)nn5)c5ccccc54)nn3)c2c1` had an MIC of 4.64 µM (≈ 3.12 µg/mL). The IC50 with HEK293 turned out to be 4.12 mM. The Stability entry is listed as “Stable” in data set [2], “Stable” in data set [3], “Unstable” in data set [4] and “Unstable” in data set [5].

`CN[C@@H]1[C@H](O[C@H]2[C@H](O[C@H]3[C@H](O)[C@@H](O)[C@H](N=C(N)N)[C@@H](O)[C@@H]3N=C(N)N)O[C@@H](C)[C@]2(O)C=O)O[C@@H](CO)[C@H](O)[C@H]1O` [STREPTOMYCIN]: the minimum inhibitory concentration (MIC) in data set [1] is 10.7 µM (≈ 6.25 µg/mL).

In data set [1], `O=c1cc(Cn2cc(Cn3c(=O)n(Cc4cn(Cc5cc(=O)[nH]c6ccccc56)nn4)c4ccccc43)nn2)c2ccccc2[nH]1` yielded an MIC of 10.2 µM (≈ 6.25 µg/mL). Further, the Stability result in data set [2] was “Stable”; in data set [3], “Stable”; in data set [4], “Unstable”; in data set [5], “Unstable”.

As to `Cc1ccc2c(Cn3cc(Cn4c(=O)n(Cc5cn(Cc6cc(=O)oc7c(C)c(C)ccc67)nn5)c5ccccc54)nn3)cc(=O)oc2c1C`, 2.39 µM (≈ 1.6 µg/mL) was the least that counted as inhibitory in data set [1] (MIC). Moreover, the IC50 with HEK293 worked out at 3.43 mM. The Stability result in data set [2] is “Stable”; in data set [3] it was “Stable”; in data set [4], “Unstable”; in data set [5], “Unstable”.

In turn, `Cc1cccc2c(Cn3cc(Cn4c(C)cc(=O)n(Cc5cn(Cc6cc(=O)[nH]c7c(C)cccc67)nn5)c4=O)nn3)cc(=O)[nH]c12` gave an MIC in data set [1] of 79.3 µM (≈ 50 µg/mL). Further, in the data set on HEK293, the IC50 came out at 1.15 mM.

The molecule `O=C(O)c1cn(C2CC2)c2cc(N3CCNCC3)c(F)cc2c1=O` [CIPROFLOXACIN] returned an MIC in data set [1] of 9.43 µM (≈ 3.12 µg/mL).

Turning to `O=c1cc(Cn2cc(Cn3c(=O)n(Cc4cn(Cc5cc(=O)oc6c5ccc5ccccc56)nn4)c4ccccc43)nn2)c2ccc3ccccc3c2o1`, the MIC in data set [1] turned out to be 2.34 µM (≈ 1.67 µg/mL). The IC50 with HEK293 is 3.13 mM. The Stability result in data set [2] was “Stable”; in data set [3] it was “Stable”; in data set [4] it was “Unstable”; in data set [5], “Unstable”.

Regarding `Cc1ccc2oc(=O)cc(Cn3cc(Cn4c(=O)n(Cc5cn(Cc6cc(=O)oc7ccc(C)cc67)nn5)c5ccccc54)nn3)c2c1`, the MIC in data set [1] worked out at 2.49 µM (≈ 1.6 µg/mL). For the same molecule, the IC50 with HEK293 was 3.58 mM. In addition, the Stability entry in data set [2] is “Stable”; in data set [3], “Stable”; in data set [4] it was “Unstable”; in data set [5], “Unstable”.

The molecule `COc1ccc2c(Cn3cc(Cn4c(=O)n(Cc5cn(Cc6cc(=O)oc7cc(OC)ccc67)nn5)c5ccccc54)nn3)cc(=O)oc2c1` came in with an MIC in data set [1] of 2.37 µM (≈ 1.59 µg/mL). Besides, in the data set on HEK293, the IC50 was 4.62 mM. Also, the Stability entry in data set [2] is given as “Stable”; in data set [3], “Stable”; in data set [4], “Unstable”; in data set [5] it was “Unstable”.

With `Cc1cc(C)c2c(Cn3cc(Cn4c(=O)n(Cc5cn(Cc6cc(=O)oc7cc(C)cc(C)c67)nn5)c5ccccc54)nn3)cc(=O)oc2c1`, in data set [1], the MIC amounted to 2.39 µM (≈ 1.6 µg/mL). In addition, in the data set with HEK293, the IC50 was determined as 0.943 mM. In addition, the Stability result in data set [2] is listed as “Stable”; in data set [3] it was “Stable”; in data set [4], “Unstable”; in data set [5], “Unstable”.

In data set [1], `Cc1cccc2c(Cn3cc(Cn4cnc5c4c(=O)n(C)c(=O)n5C)nn3)cc(=O)[nH]c12` came in with an MIC of 116 µM (≈ 50 µg/mL). In addition, in the data set on HEK293, the IC50 stood at 5.04 mM.

In data set [1], `Cc1ccc2oc(=O)cc(Cn3cc(Cn4cnc5c4c(=O)n(C)c(=O)n5C)nn3)c2c1` had an MIC of 115 µM (≈ 50 µg/mL). Further, the IC50 in the data set on HEK293 turned out to be 1.11 mM.

Usually MIC stands for the least concentration at which growth counts as inhibited. Higher therefore signals weaker potency. Usually IC50 stands for the point on the concentration scale where inhibition reaches its midpoint.
